Measurements published in publication PMC3972761 (Chemistry & biology, 2008).
Marks after values point to notes of the source that are not given here.

Key:
[1] = biological target: T1, purified hMGL (Homo sapiens, UniProt Q99685); assay: Inhibition of purified hMGL at fixed inhibitor:hMGL molar ratios; type: biochemical; conditions: for hMGL Inhibition (%) 10 min: 50 μM AHMMCE, 1 hr preincubation
T1 sequence (Q99685 1-303): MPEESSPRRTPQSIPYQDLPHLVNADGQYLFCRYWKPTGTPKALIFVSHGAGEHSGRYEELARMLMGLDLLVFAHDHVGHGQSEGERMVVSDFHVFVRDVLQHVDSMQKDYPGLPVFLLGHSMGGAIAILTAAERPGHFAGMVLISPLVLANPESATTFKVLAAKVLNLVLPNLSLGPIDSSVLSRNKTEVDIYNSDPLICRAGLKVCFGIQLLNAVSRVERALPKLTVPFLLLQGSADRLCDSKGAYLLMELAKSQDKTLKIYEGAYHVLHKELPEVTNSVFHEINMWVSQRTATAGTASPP

[2] = biological target: T2, hMGL (recombinant hexa-histidine-tagged human MGL) (Homo sapiens, UniProt Q99685); assay: Fluorescence-based AHMMCE hydrolysis assay, E. coli lysate containing hMGL; type: biochemical; conditions: for hMGL inhibition potency (in words): E. coli lysate containing hMGL, 3-hr incubation, AHMMCE
T2 sequence (Q99685 1-303): T1 sequence (Q99685 1-303)
Procedure, shortened: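 Test compound was preincubated 15 min at room temperature with E. coli lysate containing hMGL (175 ng total protein) in 50 mM Tris-HCl pH 7.4 with 8% DMSO. AHMMCE was then added (20 μM final) and fluorescence (360/460 nm) read every 15 min for 3 hr. HMC formed at 2 h was quantified against an HMC standard curve, and IC50 was fitted by nonlinear regression.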

[3] = biological target: T3, hMGL cysteine residues (Homo sapiens, UniProt Q99685); assay: MALDI-TOF MS of tryptic digest of NAM-treated hMGL; conditions: for Relative Alkylation of Cys39: percent alkylation of Cys39 relative to Cys208
T3 sequence (Q99685 1-303): T1 sequence (Q99685 1-303)
Procedure, shortened: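 Purified His-tagged hMGL (3 μM) was incubated 1 hr at room temperature in 10 mM Tris-HCl pH 8.0 with test compound at set molar ratios. It was desalted into 50 mM ammonium bicarbonate with 0.02% CYMAL, pH 8.0, then trypsin-digested overnight, either directly or after DTT (17 mM, 30 min) and iodoacetamide (55 mM, 1 hr, dark). Digests were analysed by MALDI-TOF MS with CHCA matrix.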

[4] = tested on: recombinant MGL; conditions: read-out: IC50, recombinant MGL; time-dependent; ref Alexander and Cravatt, 2006; cited from earlier work
[5] = inhibitor:hMGL molar ratio 3.3:1
[6] = inhibitor:hMGL molar ratio 8.3:1

Molecule | hMGL Inhibition (%) 10 min ([1]; inhibitor:hMGL molar ratio 1:1) [%] | hMGL Inhibition (%) 10 min [1, 5] [%] | hMGL Inhibition (%) 10 min [1, 6] [%] | hMGL inhibition potency (in words) [2] | also measured
CN(C)C(=O)n1nnc(Cc2ccc(-c3ccccc3)cc2)n1 [AM6701, 5-((biphenyl-4-yl)methyl)-N,N-dimethyl-2H-tetrazole-2-carboxamide] | 72 | 85 | 91 | – | –
CN(C)C(=O)n1nnnc1Cc1ccc(-c2ccccc2)cc1 [AM6702, 5-((biphenyl-4-yl)methyl)-N,N-dimethyl-1H-tetrazole-1-carboxamide] | – | – | – | nM range | –
CCCCC/C=C\C/C=C\C/C=C\C/C=C\CCCCN1C(=O)C=CC1=O [NAM, N-arachidonylmaleimide] | 51 | 80 | 82 | markedly less potent | extent of hMGL inhibition at large molar excesses ([2]; large molar NAM excesses (Figure 1C)): completely; hMGL Inhibition (%) 10 min ([1]; inhibitor:hMGL molar ratio 33:1): 84%; hMGL inhibition achieved with partial alkylation of Cys215 and/or Cys249 ([1]; molar ratio not stated at the place): ~ 80%; Relative Alkylation of Cys208 ([3]; NAM:hMGL ratio 8.3:1): 0%; Relative Alkylation of Cys39 ([3]; NAM:hMGL ratio 8.3:1): 0%; Relative Alkylation of Cys39 ([3]; NAM:hMGL ratio 33:1): 100% ^(a); Relative Alkylation of Cys208 ([3]; NAM:hMGL ratio 33:1, relative to Cys39/Cys208 pair): 0% ^(a)
LY2183240 | – | – | – | – | IC50 [4]: ~5.3 nM
